Assays:
[1] = biological target: T1, Histone deacetylase 8 (Homo sapiens, UniProt Q9BY41); assay: Inhibition of his-strep-tagged HDAC8 (unknown origin) expressed in SF9 cells using [3H]acetylated human histone H4 peptide as substrate by scintillation counting
T1 sequence (Q9BY41 whole entry): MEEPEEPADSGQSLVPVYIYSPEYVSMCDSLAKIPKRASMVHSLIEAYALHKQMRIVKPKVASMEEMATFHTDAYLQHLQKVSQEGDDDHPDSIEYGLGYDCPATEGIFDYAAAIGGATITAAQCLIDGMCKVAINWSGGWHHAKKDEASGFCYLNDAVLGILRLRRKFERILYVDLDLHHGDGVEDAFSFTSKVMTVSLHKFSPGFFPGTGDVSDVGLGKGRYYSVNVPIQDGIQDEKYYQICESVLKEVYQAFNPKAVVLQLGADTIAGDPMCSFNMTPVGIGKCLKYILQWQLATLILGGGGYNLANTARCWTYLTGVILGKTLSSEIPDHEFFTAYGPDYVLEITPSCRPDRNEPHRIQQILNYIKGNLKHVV

[2] = biological target: Histone deacetylase 3 (Homo sapiens, UniProt O15379); assay: Inhibition of HDAC3 (unknown origin) expressed in HEK293 cells using [3H]acetylated human histone H4 peptide as substrate by scintillation counting
Chain of Histone deacetylase 3 (O15379 whole entry): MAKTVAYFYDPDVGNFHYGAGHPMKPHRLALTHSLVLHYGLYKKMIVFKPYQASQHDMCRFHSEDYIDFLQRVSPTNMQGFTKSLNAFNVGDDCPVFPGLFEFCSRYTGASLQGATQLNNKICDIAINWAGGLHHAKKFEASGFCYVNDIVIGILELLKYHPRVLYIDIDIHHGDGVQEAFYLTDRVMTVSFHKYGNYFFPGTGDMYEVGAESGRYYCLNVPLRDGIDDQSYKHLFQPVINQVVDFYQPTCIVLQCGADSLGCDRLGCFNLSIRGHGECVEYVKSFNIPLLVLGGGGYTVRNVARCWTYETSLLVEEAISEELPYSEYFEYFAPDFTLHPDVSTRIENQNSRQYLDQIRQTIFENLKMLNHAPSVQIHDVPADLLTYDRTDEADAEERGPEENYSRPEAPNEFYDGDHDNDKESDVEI

[3] = biological target: Histone deacetylase 2 (Homo sapiens, UniProt Q92769); assay: Inhibition of flag-tagged HDAC2 (unknown origin) expressed in SF21 cells using [3H]acetylated human histone H4 peptide as substrate by scintillation counting
Chain of Histone deacetylase 2 (Q92769 whole entry): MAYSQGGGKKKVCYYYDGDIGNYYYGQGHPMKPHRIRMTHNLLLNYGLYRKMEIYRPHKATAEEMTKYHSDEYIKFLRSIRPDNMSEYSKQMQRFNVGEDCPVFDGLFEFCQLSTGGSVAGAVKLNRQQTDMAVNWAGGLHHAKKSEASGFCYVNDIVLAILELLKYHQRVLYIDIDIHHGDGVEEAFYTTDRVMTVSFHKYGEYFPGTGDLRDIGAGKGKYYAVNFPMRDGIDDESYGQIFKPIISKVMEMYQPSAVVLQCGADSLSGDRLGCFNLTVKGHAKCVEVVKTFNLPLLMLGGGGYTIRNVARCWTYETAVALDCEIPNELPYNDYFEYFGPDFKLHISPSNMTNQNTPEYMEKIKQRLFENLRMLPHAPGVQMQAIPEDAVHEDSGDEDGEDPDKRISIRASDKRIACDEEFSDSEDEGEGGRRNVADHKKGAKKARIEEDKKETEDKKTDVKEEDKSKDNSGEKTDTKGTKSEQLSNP

[4] = biological target: Histone deacetylase 1 (Homo sapiens, UniProt Q13547); assay: Inhibition of HDAC1 (unknown origin) expressed in HEK293 cells using [3H]acetylated human histone H4 peptide as substrate by scintillation counting; format: cell-based
Chain of Histone deacetylase 1 (Q13547 whole entry): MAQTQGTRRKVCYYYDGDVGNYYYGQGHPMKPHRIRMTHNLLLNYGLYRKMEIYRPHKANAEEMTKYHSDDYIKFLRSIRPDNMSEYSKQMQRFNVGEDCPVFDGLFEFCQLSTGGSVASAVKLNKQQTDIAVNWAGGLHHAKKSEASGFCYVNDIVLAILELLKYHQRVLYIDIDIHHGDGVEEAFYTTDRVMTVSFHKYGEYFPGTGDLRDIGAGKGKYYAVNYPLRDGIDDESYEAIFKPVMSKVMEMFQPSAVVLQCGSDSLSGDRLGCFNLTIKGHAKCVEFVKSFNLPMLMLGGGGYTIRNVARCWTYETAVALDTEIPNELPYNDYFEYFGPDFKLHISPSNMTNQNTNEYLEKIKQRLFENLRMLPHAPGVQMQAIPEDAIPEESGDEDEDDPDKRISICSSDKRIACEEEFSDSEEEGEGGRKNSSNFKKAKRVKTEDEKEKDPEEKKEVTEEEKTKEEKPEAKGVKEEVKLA

[5] = biological target: Histone deacetylase 4 (Homo sapiens, UniProt P56524); assay: Inhibition of HDAC4 (unknown origin) expressed in HEK293 cells using [3H]acetylated human histone H4 peptide as substrate by scintillation counting
Chain of Histone deacetylase 4 (P56524 whole entry): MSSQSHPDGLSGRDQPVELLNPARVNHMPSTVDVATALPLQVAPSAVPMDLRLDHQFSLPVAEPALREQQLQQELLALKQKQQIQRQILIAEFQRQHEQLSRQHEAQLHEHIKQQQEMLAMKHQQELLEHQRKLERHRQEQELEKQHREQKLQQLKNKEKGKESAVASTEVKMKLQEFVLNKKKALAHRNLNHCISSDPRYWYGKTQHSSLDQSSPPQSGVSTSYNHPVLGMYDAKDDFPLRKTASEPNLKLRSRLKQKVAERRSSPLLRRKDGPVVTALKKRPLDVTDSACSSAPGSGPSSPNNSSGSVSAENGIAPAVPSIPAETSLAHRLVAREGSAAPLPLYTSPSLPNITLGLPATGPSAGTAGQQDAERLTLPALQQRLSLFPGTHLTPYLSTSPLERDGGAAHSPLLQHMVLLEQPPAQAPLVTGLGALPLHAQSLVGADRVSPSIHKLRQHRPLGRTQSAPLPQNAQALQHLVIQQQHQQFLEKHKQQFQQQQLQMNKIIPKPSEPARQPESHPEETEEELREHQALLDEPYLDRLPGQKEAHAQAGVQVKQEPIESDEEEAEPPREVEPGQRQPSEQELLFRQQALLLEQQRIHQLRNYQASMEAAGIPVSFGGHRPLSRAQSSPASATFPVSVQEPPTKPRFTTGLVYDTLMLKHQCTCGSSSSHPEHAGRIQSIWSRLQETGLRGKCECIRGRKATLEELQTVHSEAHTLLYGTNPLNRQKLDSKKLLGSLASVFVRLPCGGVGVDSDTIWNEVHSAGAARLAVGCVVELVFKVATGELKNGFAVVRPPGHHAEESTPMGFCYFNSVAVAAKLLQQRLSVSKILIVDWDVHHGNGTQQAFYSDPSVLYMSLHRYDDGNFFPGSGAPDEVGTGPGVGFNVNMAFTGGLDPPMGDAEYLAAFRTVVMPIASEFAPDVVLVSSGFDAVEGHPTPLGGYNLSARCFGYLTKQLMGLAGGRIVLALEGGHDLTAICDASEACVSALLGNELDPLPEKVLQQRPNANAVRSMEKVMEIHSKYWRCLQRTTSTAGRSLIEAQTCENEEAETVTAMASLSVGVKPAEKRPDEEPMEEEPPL

[6] = biological target: T2, Protein deacetylase HDAC6 (Homo sapiens, UniProt Q9UBN7); assay: Inhibition of HDAC6 (unknown origin) expressed in HEK293 cells using [3H]acetylated human histone H4 peptide as substrate by scintillation counting
T2 sequence (Q9UBN7 whole entry): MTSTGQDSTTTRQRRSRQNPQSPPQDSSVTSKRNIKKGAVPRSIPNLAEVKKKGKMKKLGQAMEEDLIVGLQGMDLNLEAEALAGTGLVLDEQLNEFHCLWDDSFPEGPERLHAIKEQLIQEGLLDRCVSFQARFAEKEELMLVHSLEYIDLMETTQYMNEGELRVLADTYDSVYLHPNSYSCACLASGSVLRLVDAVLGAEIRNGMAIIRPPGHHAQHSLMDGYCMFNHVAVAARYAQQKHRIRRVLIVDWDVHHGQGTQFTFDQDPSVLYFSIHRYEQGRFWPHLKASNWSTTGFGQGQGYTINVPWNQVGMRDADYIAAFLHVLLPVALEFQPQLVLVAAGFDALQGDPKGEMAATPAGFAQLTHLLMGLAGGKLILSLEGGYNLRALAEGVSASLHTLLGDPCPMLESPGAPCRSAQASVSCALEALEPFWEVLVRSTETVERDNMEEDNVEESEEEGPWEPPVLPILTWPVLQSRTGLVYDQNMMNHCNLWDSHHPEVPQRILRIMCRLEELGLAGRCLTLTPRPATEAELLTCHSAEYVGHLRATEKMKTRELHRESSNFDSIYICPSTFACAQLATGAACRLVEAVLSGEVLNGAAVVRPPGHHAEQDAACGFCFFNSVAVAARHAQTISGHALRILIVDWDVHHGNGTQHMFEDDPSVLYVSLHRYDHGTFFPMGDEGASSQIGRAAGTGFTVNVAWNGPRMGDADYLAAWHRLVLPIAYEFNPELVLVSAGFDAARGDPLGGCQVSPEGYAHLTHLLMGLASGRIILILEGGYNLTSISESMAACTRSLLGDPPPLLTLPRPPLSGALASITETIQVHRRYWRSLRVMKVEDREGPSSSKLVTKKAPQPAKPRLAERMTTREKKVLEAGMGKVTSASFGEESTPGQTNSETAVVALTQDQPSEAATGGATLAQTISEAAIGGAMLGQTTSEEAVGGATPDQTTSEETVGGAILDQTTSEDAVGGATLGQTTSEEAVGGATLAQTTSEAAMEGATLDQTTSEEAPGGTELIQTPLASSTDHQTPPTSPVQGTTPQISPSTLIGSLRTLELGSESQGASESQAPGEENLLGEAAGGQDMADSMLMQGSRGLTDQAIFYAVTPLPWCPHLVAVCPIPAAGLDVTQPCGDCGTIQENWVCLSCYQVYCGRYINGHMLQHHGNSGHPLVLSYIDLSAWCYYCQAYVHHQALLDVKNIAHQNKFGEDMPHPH

[7] = biological target: CYP2C9 (Homo sapiens, UniProt P11712); assay: Activity of recombinant human CYP2C9 expressed in Escherichia coli JM109 co-expressing P450 reductase assessed as enzyme-mediated drug metabolism measured as compound remaining after 1 hr by LC-MS analysis; format: ADME; details: read-out: Stability
How it was run: (§1)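 Whole E. coli cells were diluted in PSE buffer (50 mM KH2PO4, 250 mM sucrose, 0.25 mM EDTA, pH 7.4) to 100 mg/ml wet biomass. Each suspension was mixed with DL-isocitrate and substrate stock (5 mg/ml in ACN/DMSO 19:1) in aerated caps. Incubation was at 30°C, 1100 rpm for 0.5 or 1 h. Reactions were stopped with ACN/methanol (1:1) and centrifuged, and the supernatant was analysed by LC-MS.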

[8] = biological target: CYP2C18 (Homo sapiens, UniProt P33260); assay: Activity of recombinant human CYP2C18 expressed in Escherichia coli JM109 co-expressing P450 reductase assessed as enzyme-mediated drug metabolism measured as compound remaining after 1 hr by LC-MS analysis; format: ADME; details: read-out: Stability; how it was run: as §1
[9] = biological target: T3, CYP2D6 (Homo sapiens, UniProt P10635); assay: Activity of recombinant human CYP2D6 expressed in Escherichia coli JM109 co-expressing P450 reductase assessed as enzyme-mediated drug metabolism measured as compound remaining after 1 hr by LC-MS analysis; format: ADME; details: read-out: Stability; how it was run: as §1
T3 sequence (P10635 whole entry): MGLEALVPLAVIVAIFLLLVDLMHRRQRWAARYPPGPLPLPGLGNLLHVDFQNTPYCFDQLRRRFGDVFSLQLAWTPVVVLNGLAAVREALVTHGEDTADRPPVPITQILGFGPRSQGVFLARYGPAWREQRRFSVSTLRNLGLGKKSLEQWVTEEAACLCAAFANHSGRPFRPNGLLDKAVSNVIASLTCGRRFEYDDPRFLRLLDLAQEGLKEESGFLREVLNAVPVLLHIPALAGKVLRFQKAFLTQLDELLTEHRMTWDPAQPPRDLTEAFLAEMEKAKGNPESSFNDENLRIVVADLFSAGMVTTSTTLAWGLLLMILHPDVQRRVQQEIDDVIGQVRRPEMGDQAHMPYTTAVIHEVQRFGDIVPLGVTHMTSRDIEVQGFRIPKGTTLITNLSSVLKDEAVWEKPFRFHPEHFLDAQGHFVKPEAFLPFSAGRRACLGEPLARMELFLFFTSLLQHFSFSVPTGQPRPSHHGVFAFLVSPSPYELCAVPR

[10] = biological target: CYP4A11 (Homo sapiens, UniProt Q02928); assay: Activity of recombinant human CYP4A11 expressed in Escherichia coli JM109 co-expressing P450 reductase assessed as enzyme-mediated drug metabolism measured as compound remaining after 1 hr by LC-MS analysis; format: ADME; details: read-out: Stability; how it was run: as §1
[11] = biological target: CYP1B1 (Homo sapiens, UniProt Q16678); assay: Activity of recombinant human CYP1B1 expressed in Escherichia coli JM109 co-expressing P450 reductase assessed as enzyme-mediated drug metabolism measured as compound remaining after 1 hr by LC-MS analysis; format: ADME; details: read-out: Stability; how it was run: as §1
[12] = biological target: CYP2C8 (Homo sapiens, UniProt P10632); assay: Activity of recombinant human CYP2C8 expressed in Escherichia coli JM109 co-expressing P450 reductase assessed as enzyme-mediated drug metabolism measured as compound remaining after 1 hr by LC-MS analysis; format: ADME; details: read-out: Stability; how it was run: as §1
[13] = biological target: CYP3A5 (Homo sapiens, UniProt P20815); assay: Activity of recombinant human CYP3A5 expressed in Escherichia coli JM109 co-expressing P450 reductase assessed as enzyme-mediated drug metabolism measured as compound remaining after 1 hr by LC-MS analysis; format: ADME; details: read-out: Stability; how it was run: as §1
[14] = biological target: T4, CYP3A4 (Homo sapiens, UniProt P08684); assay: Activity of recombinant human CYP3A4 expressed in Escherichia coli JM109 co-expressing P450 reductase assessed as enzyme-mediated drug metabolism measured as compound remaining after 1 hr by LC-MS analysis in presence of cytochrome b5; format: ADME; details: read-out: Stability; how it was run: as §1
T4 sequence (P08684 whole entry): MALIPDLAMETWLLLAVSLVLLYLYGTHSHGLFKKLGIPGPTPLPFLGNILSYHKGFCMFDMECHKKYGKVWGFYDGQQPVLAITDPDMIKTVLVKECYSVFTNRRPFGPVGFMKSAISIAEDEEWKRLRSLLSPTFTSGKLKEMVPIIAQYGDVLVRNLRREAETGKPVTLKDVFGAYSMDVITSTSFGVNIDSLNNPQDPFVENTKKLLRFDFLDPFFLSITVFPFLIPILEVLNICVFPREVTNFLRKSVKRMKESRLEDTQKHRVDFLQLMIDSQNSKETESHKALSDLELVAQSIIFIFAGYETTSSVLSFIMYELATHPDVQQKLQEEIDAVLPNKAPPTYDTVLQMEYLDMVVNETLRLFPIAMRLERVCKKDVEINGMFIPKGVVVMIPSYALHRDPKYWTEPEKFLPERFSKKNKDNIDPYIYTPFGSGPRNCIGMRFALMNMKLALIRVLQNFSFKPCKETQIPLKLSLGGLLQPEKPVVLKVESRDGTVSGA

[15] = biological target: T4, CYP3A4; assay: Activity of recombinant human CYP3A4 expressed in Escherichia coli JM109 co-expressing P450 reductase assessed as enzyme-mediated drug metabolism measured as compound remaining after 1 hr by LC-MS analysis; format: ADME; details: read-out: Stability; how it was run: as §1
[16] = biological target: CYP1A2 (Homo sapiens, UniProt P05177); assay: Activity of recombinant human CYP1A2 expressed in Escherichia coli JM109 co-expressing P450 reductase assessed as enzyme-mediated drug metabolism measured as compound remaining after 1 hr by LC-MS analysis; format: ADME; details: read-out: Stability; how it was run: as §1
Chain of CYP1A2 (P05177 whole entry): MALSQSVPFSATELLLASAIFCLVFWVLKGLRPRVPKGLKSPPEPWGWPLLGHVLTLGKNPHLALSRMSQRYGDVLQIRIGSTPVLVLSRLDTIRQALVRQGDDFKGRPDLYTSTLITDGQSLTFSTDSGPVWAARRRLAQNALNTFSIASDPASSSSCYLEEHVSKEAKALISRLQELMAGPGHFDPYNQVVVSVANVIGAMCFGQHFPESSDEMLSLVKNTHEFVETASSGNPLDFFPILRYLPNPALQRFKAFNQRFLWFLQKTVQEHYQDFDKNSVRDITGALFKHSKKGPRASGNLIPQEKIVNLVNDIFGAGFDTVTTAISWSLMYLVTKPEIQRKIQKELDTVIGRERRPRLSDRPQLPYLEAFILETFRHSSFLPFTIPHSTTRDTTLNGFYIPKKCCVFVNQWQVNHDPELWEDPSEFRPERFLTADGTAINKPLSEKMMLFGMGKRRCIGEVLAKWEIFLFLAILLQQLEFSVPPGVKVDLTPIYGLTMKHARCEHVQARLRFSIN

[17] = biological target: T4, CYP3A4; assay: Activity of recombinant human CYP3A4 expressed in supersomes assessed as enzyme-mediated drug metabolism measured as compound remaining at 10 uM after 1 hr by LC-MS analysis; format: ADME; details: read-out: Stability
How it was run: (§2)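 Insect-cell Supersomes coexpressing the rh P450 and rh P450 reductase were incubated with 10 µM substrate in 185 mM HEPES pH 7.5. The mix contained 6.65 mM MgCl2, 0.5 mM NADP, 2.54 mM DL-isocitrate and isocitric dehydrogenase. The reaction was started with the NADPH-regenerating system and run 1 h at 30°C without shaking. It was extracted with 1 volume ACN, centrifuged at 21,000g, and the supernatant analysed by LC-MS.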

[18] = biological target: CYP2C19 (Homo sapiens, UniProt P33261); assay: Activity of recombinant human CYP2C19 expressed in Escherichia coli JM109 co-expressing P450 reductase assessed as enzyme-mediated drug metabolism measured as compound remaining after 1 hr by LC-MS analysis; format: ADME; details: read-out: Stability; how it was run: as §1
[19] = biological target: T3, CYP2D6; assay: Activity of recombinant human CYP2D6 expressed in supersomes assessed as enzyme-mediated drug metabolism measured as compound remaining at 10 uM after 1 hr by LC-MS analysis; format: ADME; details: read-out: Stability; how it was run: as §2
[20] = biological target: CYP2B6 (Homo sapiens, UniProt P20813); assay: Activity of recombinant human CYP2B6 expressed in Escherichia coli JM109 co-expressing P450 reductase assessed as enzyme-mediated drug metabolism measured as compound remaining after 1 hr by LC-MS analysis; format: ADME; details: read-out: Stability; how it was run: as §1
Chain of CYP2B6 (P20813 whole entry): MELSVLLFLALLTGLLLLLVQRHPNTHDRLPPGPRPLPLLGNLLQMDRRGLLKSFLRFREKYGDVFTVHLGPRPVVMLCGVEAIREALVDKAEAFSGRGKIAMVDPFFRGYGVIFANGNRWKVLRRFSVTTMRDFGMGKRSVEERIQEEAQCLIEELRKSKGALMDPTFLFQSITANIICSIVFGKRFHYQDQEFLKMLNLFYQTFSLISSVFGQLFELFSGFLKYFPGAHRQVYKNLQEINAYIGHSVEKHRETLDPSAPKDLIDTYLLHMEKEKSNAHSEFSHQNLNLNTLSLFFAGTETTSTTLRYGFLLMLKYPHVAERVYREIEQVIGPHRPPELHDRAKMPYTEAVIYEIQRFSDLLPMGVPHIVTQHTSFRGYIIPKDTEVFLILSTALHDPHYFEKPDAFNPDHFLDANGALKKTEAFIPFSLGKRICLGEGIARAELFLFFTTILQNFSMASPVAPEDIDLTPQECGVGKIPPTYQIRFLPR

[21] = biological target: CYP2E1 (Homo sapiens, UniProt P05181); assay: Activity of recombinant human CYP2E1 expressed in Escherichia coli JM109 co-expressing P450 reductase assessed as enzyme-mediated drug metabolism measured as compound remaining after 1 hr by LC-MS analysis; format: ADME; details: read-out: Stability; how it was run: as §1
[22] = Drug metabolism in Escherichia coli JM109 assessed as compound remaining after 1 hr by LC-MS analysis; format: ADME, organism-based; details: read-out: Stability; how it was run: as §1
[23] = biological target: CYP1A1 (Homo sapiens, UniProt P04798); assay: Activity of recombinant human CYP1A1 expressed in Escherichia coli JM109 co-expressing P450 reductase assessed as enzyme-mediated drug metabolism measured as compound remaining after 1 hr by LC-MS analysis; format: ADME; details: read-out: Stability; how it was run: as §1
Chain of CYP1A1 (P04798 whole entry): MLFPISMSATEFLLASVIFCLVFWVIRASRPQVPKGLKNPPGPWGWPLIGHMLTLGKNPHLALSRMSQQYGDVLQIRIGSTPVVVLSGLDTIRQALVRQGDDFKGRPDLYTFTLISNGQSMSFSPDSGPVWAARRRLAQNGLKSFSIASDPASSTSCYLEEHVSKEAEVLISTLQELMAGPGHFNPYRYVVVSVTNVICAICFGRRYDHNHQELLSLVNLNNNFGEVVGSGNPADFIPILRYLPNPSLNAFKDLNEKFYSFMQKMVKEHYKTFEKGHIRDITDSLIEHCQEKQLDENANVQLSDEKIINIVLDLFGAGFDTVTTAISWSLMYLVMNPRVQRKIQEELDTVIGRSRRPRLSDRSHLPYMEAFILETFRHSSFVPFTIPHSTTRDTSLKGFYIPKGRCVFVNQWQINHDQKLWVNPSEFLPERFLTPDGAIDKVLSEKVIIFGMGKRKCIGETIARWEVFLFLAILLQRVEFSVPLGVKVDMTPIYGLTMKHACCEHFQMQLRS

[24] = biological target: CYP2A6 (Homo sapiens, UniProt P11509); assay: Activity of recombinant human CYP2A6 expressed in Escherichia coli JM109 co-expressing P450 reductase assessed as enzyme-mediated drug metabolism measured as compound remaining after 1 hr by LC-MS analysis; format: ADME; details: read-out: Stability; how it was run: as §1

| Structure (SMILES) | IC50 [1] | IC50 [2] | IC50 [3] | IC50 [4] | IC50 [5] | IC50 [6] | other results |
| --- | --- | --- | --- | --- | --- | --- | --- |
| Cc1[nH]c2ccccc2c1CCNCc1ccc(/C=C/C(=O)NO)cc1 [PANOBINOSTAT] |  |  |  |  |  |  | remaining at 1 h [7]: 34%; remaining at 1 h [8]: 56%; remaining at 1 h [9]: 44%; remaining at 1 h [10]: 59%; remaining at 1 h [11]: 79%; remaining at 1 h [12]: 63%; remaining at 1 h [13]: 73%; remaining at 1 h [14]: 45%; remaining at 1 h [15]: 37%; remaining at 1 h [16]: 72%; remaining at 1 h, 10 µM [17]: 94%; remaining at 1 h [18]: 80%; remaining at 1 h, 10 µM [19]: 94%; remaining at 1 h [20]: 62%; remaining at 1 h [21]: 50%; remaining at 1 h [22]: 55%; remaining at 1 h [23]: 61%; remaining at 1 h [24]: 81% |
| C[C@@]12Nc3ccccc3[C@]1(O)CCN2Cc1ccc(/C=C/C(N)=O)cc1 | 23 µM | 0.93 µM | 6 µM | 0.97 µM | 1 µM | 1.1 µM |  |

Second part, led by results:

| IC50 [1] | IC50 [2] | IC50 [3] | IC50 [4] | IC50 [5] | IC50 [6] | Structure (SMILES) | other results |
| --- | --- | --- | --- | --- | --- | --- | --- |
| 0.92 µM | 0.18 µM | 1.5 µM | 0.14 µM | 0.23 µM | 0.062 µM | C[C@@]12Nc3ccccc3[C@]1(O)CCN2Cc1ccc(/C=C/C(=O)NO)cc1 |  |
| 6.8 µM | 3.3 µM | 27 µM | 4.6 µM | 4.6 µM | 4.9 µM | Cc1[nH]c2cc(O)ccc2c1CCNCc1ccc(/C=C/C(N)=O)cc1 |  |
| 22 µM | 22 µM | 29 µM | 11 µM | 18 µM | > 30 µM | Cc1[nH]c2ccccc2c1CCNCc1ccc(/C=C/C(N)=O)cc1 |  |

From ChEMBL document CHEMBL3526051 (Drug Metab Dispos, 2012)
